The entries come from a sample that favours hits as a whole.
NLRP3 yeast inh – blocks the NALP3 inflammasome reconstituted in yeast. inhibition, % at 10 µM. Yeast reconstituted NLRP3/ASC/caspase-1, beta-gal luminescence, 24 h. 330,000 compounds, 0.39% hits. AID 2825;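 active = inhibition of 50% or more; inactive = inhibition below 50%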;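 also: plate controls were induced DMSO wells for no effect and uninduced yeast grown without galactose for full effect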
T cruzi repl – blocks replication of Trypanosoma cruzi | T. cruzi beta-gal in NIH3T3, luminescence, 90 h | 300,000 compounds, 1.4% hits | inhibition, % (no concentration beside the values);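 active = mean inhibition across valid replicates above about 55%, limit read from the data; inconclusive = mean below that limit but half or more replicates reach it; inactive = mean below it, under half of replicates reach it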;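 also: signal also drops with host cell toxicity which is not excluded here; 0% = plate median of DMSO wells and 100% = zero luminescence signal; higher percent means less beta-gal luminescence so fewer parasites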
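Test system: β-gal T. cruzi (Tulahuen C4) inside NIH/3T3 cells / Quantity: 5,000 cells/well / Measured by: luminescence from GalScreen with 0.05% NP40, read after 60 min / Medium: DMEM plus 2% FBS / Measure: parasite load inhibition, % / Reagent: Tulahuen C4 trypomastigotes, 5000/well / Schedule: co-culture of at least 90 h after 3 h attachment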
L major viab – reduces viability of Leishmania major promastigotes. 200,000 compounds, 9% hits. resazurin fluorescence viability. inhibition, % at 10 µM; in the data active = inhibition above about 50%;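 also: promastigotes grown with compound for 44 hours at 28 °C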
Calb FLC – affects C. albicans growth with fluconazole; C. albicans CaCi-2 + fluconazole, Alamar Blue growth, 48 h; growth inhibition, % (no concentration beside the values); 300,000 compounds, 0.57% hits;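 active = growth inhibition above about 58% in most replicates, limit read from the data, passing the limit was not always enough; inconclusive = exactly half the replicates above a set limit; inactive = most replicates below a set limit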;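 also: all wells also contain fluconazole at 8 µg/ml as a sub-toxic cotreatment; 0% = median of DMSO wells and 100% = median of geldanamycin control wells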
PolyA inh – blocks polyadenylation in yeast reporter cells; 300,000 compounds, 0.02% hits; activity score, % at 12 µM; S. cerevisiae SKY197-pL101 polyadenylation reporter, beta-gal luminescence; efflux-impaired pdr1/pdr3 knockout yeast; score 100 = 6 SD above DMSO;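 active = lowest replicate activity score at least 50, where 100 means six control SD above control mean; inconclusive = lowest score under 50 but half or more replicates reach 50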;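 also: yeast exposed to compound for 9 h at 30 °C; higher score means more reporter readthrough which indicates perturbed polyadenylation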
NALP1 inh – blocks the NALP1 inflammasome reconstituted in yeast | S. cerevisiae NALP1/ASC/caspase-1 growth, X-gal OD620, 72 h | inhibition, % at 10 µM | 280,000 compounds, 0.61% hits | AID 2071; in the data active = inhibition mostly above about 24%, no sharp cut-off; inactive = mostly below about 32%
An asterisk follows results filed as active; ? = inconclusive; . = not tested or not shown.

SMILES | NLRP3 yeast inh | T cruzi repl | L major viab | Calb FLC | PolyA inh | NALP1 inh
Cc1cc(OCc2cccc(Cl)c2)c(C)cc1CN1CCOCC1 | 29 | 52 | 81* | -8 | -8 | 14
Cc1nn(CC(=O)NCCCc2ccccc2)c(C)c1[N+](=O)[O-] | 8 | -6 | -12 | 87* | -4 | 2
CC(=O)c1ccc(OCC(O)CN2CCN(S(=O)(=O)c3c(C)c(C)cc(C)c3C)CC2)cc1 (configuration not stated) | 5 | 24 | . | -3 | -7 | 10
O=C(Nc1cccc(Cl)c1)NC1CCS(=O)(=O)C1 (configuration not stated) | 21 | 0 | . | 4 | -4 | 27
Cc1ccc(NC(=O)N(CCCN2CCOCC2)Cc2cccnc2)cc1C | 6 | 26 | 65* | 5 | 0 | 24
CC1CN(c2nc3ccccc3nc2C(C#N)C(=O)NC2CCCCC2)CC(C)O1 (configuration not stated) | -6 | 25 | . | -3 | -13 | -4
CCOc1cc(CNCc2cc(OC)cc(OC)c2)ccc1OC | 13 | 17 | . | -11 | -13 | 7
Cc1cc(C(=O)COC(=O)CC2Sc3ccccc3NC2=O)c(C)n1-c1ccccc1 (configuration not stated) | 4 | 0 | 0 | 33 | 2 | 39
c1ccc2c(c1)OCC(c1csc3ncnc(N4CCCCC4)c13)O2 (configuration not stated) | -29 | 6 | 6 | -25 | -65 | 36
O=C(Nc1cccc2ncccc12)c1ccc([N+](=O)[O-])o1 | 7 | -8 | . | -16 | 13 | 5
Nc1nnnn1/N=C/c1cccc(Oc2ccccc2)c1 | -2 | -5 | -4 | 78* | -32 | 4
Cc1sc(NC(=O)Cc2ccc3c(c2)OCO3)nc1-c1ccc2c(c1)CCN2C(=O)c1ccccc1F | 12 | 56* | 99* | -2 | 2 | 22
O=C(C1=C[C@H](C2CCCCC2)C[C@H](OCc2ccc(CO)cc2)O1)N1CCN(Cc2ccc3c(c2)OCO3)CC1 | 7 | 57* | 68* | 19 | -6 | 11
CN(C)S(=O)(=O)c1cccc(N=C2NN=C(c3ccccc3)CS2)c1 | . | . | -6 | . | . | 18
CCc1ccccc1NC(=O)Cn1nc(C(F)(F)F)cc1C1CC1 | 10 | -19 | -1 | -5 | 15 | 6
NC(=O)c1sc2nc3c(c(-c4cccs4)c2c1N)CCCC3 | . | 1 | 20 | 18 | -37 | 31
CC1CCN(c2c([N+](=O)[O-])nn(-c3ccc4c(c3)OCCO4)[n+]2[O-])CC1 | 23 | 62* | 34 | -13 | 13 | 5
O/N=C(\c1ccc(Cl)cc1)c1cc2ccccc2o1 | 9 | 5 | 5 | -14 | -68 | 17
CC(=O)c1ccc(Nc2cnn(C34CC5CC(CC(CC(=O)O)(C5)C3)C4)c(=O)c2Cl)cc1 | 0 | 12 | -4 | -10 | 15 | 7
CCn1c(=NC(=O)CS(=O)(=O)c2ccccc2)sc2cccc(OC)c21 | 7 | 58* | . | -1 | 7 | .
CC(Oc1ccc(Cl)cc1Cl)C(=O)NNC(=O)C(=O)N1CCCCC1 (configuration not stated) | -6 | -3 | 60* | -3 | -7 | 13
Cc1ccc(NS(=O)(=O)c2cc(C(=O)NCCSC3CCCCC3)ccc2C)cc1 | 14 | 34 | 79* | -23 | 14 | 30
Cc1ccc(NS(=O)(=O)c2ccc3c(c2)c(=O)n(C)c(=O)n3C)cc1F | 6 | 10 | 68* | 0 | 8 | -2
CC(C)(CO)N=C1NS(=O)(=O)c2cc([N+](=O)[O-])ccc21 | 2 | 9 | -4 | -7 | -10 | 25
C=CCNC(=S)N/N=C/c1ccc(-c2ccc(Cl)cc2Cl)o1 | 14 | 60* | . | 21 | -6 | .
CN1CCN(NC(=O)c2cc([N+](=O)[O-])cc([N+](=O)[O-])c2)CC1 | 1 | 70* | 12 | 4 | -2 | 12
Oc1ccc(Nc2nc(N3CCCC3)c3ccccc3n2)cc1 | 8 | 59* | 100* | 3 | -3 | 32
CCOc1ccccc1C(=O)NCC(=O)N1CCN(Cc2ccc3c(c2)OCO3)CC1 | 17 | . | . | . | . | .

High-throughput results from PubChem.
